Active and inactive are the calls of the source. No cut-off for these calls is given here.
Columns and labels:
HepG2 [1] = assay: Protection against AfB1-induced toxicity in human HepG2 cells assessed as increase in live cell area at >5 uM measured after 48 hrs by calcein-AM/Hoechst 33342 staining based high-content imaging analysis relative to control; format: functional
HepG2 [2] = assay: Protection against AfB1-induced toxicity in human HepG2 cells assessed as live cell area at 5 uM measured after 48 hrs by calcein-AM/Hoechst 33342 staining based high-content imaging analysis relative to control; format: functional
HepG2 [3] = assay: Protection against AfB1-induced toxicity in human HepG2 cells assessed as live cell area at 0.5 uM measured after 48 hrs by calcein-AM/Hoechst 33342 staining based high-content imaging analysis relative to control; format: functional
HepG2 [4] = assay: Protection against AfB1-induced toxicity in human HepG2 cells assessed as increase in live cell area at >0.5 uM measured after 48 hrs by calcein-AM/Hoechst 33342 staining based high-content imaging analysis relative to control; format: functional
HepG2 [5] = assay: Protection against AfB1-induced toxicity in human HepG2 cells assessed as live cell area at 12.5 uM measured after 48 hrs by calcein-AM/Hoechst 33342 staining based high-content imaging analysis relative to control; format: functional
HepG2 [6] = assay: Protection against AfB1-induced toxicity in human HepG2 cells assessed as increase in live cell area at >12.5 uM measured after 48 hrs by calcein-AM/Hoechst 33342 staining based high-content imaging analysis relative to control; format: functional
HepG2 [7] = assay: Protection against AfB1-induced morphological changes in 3D-spheroids of human HepG2 cells up to 10 uM measured after 3 days by calcein-AM/Hoechst 33342 staining based microscopic analysis; format: functional, cell-based
Outline: (§1)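 HepG2 spheroids: 1000 cells/well in ultralow-attachment plates, grown 4 days to tight spheroids, then test compounds (10 μM) plus AfB1 in complete EMEM for 3 further days. Calcein AM/Hoechst staining and high-content imaging of viability and live spheroid size. Live cell area relative to DMSO vehicle-only spheroids; n = 3.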

HepG2 [8] = assay: Toxicity in human HepG2 cells measured after 48 hrs by calcein-AM/Hoechst 33342 staining based high-content imaging analysis; format: cell-based; details: hepg2, 48 h
HepG2 [9] = assay: Protection against AfB1-induced toxicity in 3D-spheroids of human HepG2 cells assessed as live cell area at 10 uM measured after 3 days by calcein-AM/Hoechst 33342 staining based high-content imaging analysis relative to control; format: functional; outline: as §1
HepG2 [10] = assay: Protection against AfB1-induced toxicity in human HepG2 cells assessed as live cell area at 50 uM measured after 48 hrs by calcein-AM/Hoechst 33342 staining based high-content imaging analysis relative to control; format: functional
HepG2 [11] = assay: Increase in live cell area in human HepG2 cells measured after 48 hrs by calcein-AM/Hoechst 33342 staining based high-content imaging analysis; format: functional
HepG2 [12] = assay: Protection against AfB1-induced toxicity in human HepG2 cells assessed as increase in live cell area measured after 48 hrs by calcein-AM/Hoechst 33342 staining based high-content imaging analysis; format: functional

## COC1=C(O)c2c(O)cc(C)c3c(O)cc(O)c(c23)C1=O
HepG2 [1]
  Activity: inactive
HepG2 [2]
  %max: 20.5%

## Cc1cc(O)cc2oc(=O)c3c(O)cc(O)cc3c12 [ALTERNARIOL]
HepG2 [3]
  %max: 15.2%
HepG2 [4]
  Activity: inactive

## COc1cc(O)cc(OC)c1
HepG2 [1]
  Activity: inactive
HepG2 [2]
  %max: 37%

## COc1ccc(C(=O)c2ccccc2)c(O)c1 [OXYBENZONE]
HepG2 [5]
  %max: 61.6%
HepG2 [6]
  Activity: inactive

## COc1ccc(C(=O)NCc2cccnc2)c(O)c1
HepG2 [3]
  %max: 33.5%
HepG2 [4]
  Activity: inactive

## COc1cc(O)c2c(=O)oc3cc(O)cc(C)c3c2c1
HepG2 [7]
  Activity: Active
HepG2 [8]
  Activity: Non-Toxic
HepG2 [9]
  Activity: 95%
HepG2 [10]
  %max: 67%

## COC(=O)c1cc(O)cc(OC)c1C(=O)c1c(O)cc(C)cc1OC
HepG2 [10]
  %max: 68.3%

## COc1cc(C(=O)c2ccccc2)ccc1O
HepG2 [10]
  %max: 60.2%

## COc1cc(O)c2c(=O)c3ccccc3oc2c1
HepG2 [1]
  Activity: inactive
HepG2 [2]
  %max: 63.9%
HepG2 [7]
  Activity: Active
HepG2 [8]
  Activity: Toxic
HepG2 [9]
  Activity: 72%

## COc1cc(O)c2c(=O)oc3cc(O)c(O)cc3c2c1
HepG2 [8]
  Activity: Toxic
HepG2 [10]
  %max: 65.7%

## Cc1c(-c2cnccn2)ssc1=S
HepG2 [11]
  Activity: Active
HepG2 [12]
  Activity: Active

## CC(=O)N[C@@H](CS)C(=O)O
HepG2 [11]
  Activity: Active
HepG2 [12]
  Activity: Active

## COc1cc(OC)c2c(O)c3c(=O)cc(C)oc3cc2c1 [RUBROFUSARIN B]
HepG2 [3]
  %max: 64.9%
HepG2 [8]
  Activity: Toxic
HepG2 [4]
  Activity: inactive

## COc1ccc(C(=O)c2ccc(OC)cc2O)c(O)c1
HepG2 [10]
  %max: 53.9%

## CC(C)c1nc(CN(C)C(=O)N[C@H](C(=O)N[C@@H](Cc2ccccc2)C[C@H](O)[C@H](Cc2ccccc2)NC(=O)OCc2cncs2)C(C)C)cs1 [RITONAVIR]
HepG2 [3]
  %max: 72%
HepG2 [4]
  Activity: inactive

## COc1cc(C(O)c2ccccc2)ccc1O (centres undefined)
HepG2 [10]
  %max: 41%

Source: ChEMBL document CHEMBL4392876, “Natural-Product-Inspired Compounds as Countermeasures against the Liver Carcinogen Aflatoxin B1” (J Nat Prod, 2019)
